Test results taken from ChEMBL document CHEMBL3399931, “Reversible and irreversible small molecule inhibitors of monoamine oxidase B (MAO-B) investigated by biophysical techniques” (Bioorg Med Chem, 2015).

Experiments:
[1] = target: T1, Amine oxidase [flavin-containing] B (Homo sapiens, UniProt P27338); test: Inhibition of human recombinant soluble MAO-B assessed as change in melting temperature at 100 uM after 20 mins by SYPRO orange staining-based fluorescence assay
T1 sequence (P27338 whole entry): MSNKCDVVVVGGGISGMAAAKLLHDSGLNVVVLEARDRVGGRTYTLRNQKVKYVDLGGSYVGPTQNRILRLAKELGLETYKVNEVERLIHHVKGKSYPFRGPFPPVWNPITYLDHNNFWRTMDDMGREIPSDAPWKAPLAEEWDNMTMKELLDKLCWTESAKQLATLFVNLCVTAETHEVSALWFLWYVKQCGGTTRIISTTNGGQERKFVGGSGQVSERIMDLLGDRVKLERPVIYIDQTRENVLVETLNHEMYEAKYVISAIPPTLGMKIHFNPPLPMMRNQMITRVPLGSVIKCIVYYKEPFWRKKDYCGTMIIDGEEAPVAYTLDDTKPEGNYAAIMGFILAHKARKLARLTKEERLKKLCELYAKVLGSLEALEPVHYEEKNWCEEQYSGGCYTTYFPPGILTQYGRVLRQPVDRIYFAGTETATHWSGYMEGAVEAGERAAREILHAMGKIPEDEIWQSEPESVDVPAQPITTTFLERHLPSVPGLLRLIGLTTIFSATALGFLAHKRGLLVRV
Summary of the method: (§1)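 It was preincubated with serial compound dilutions (0.5–10 µM or 1.7–100 µM) for 20 min at 4 °C in 10% DMSO. 1x SYPRO orange was then added and samples ramped 25–80 °C at 1 °C/s. Boltzmann Tm was taken from the ~50–70 °C region, and ΔTm = Tm(compound) − Tm(DMSO only).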

[2] = target: T1, Amine oxidase [flavin-containing] B; test: Inhibition of human recombinant soluble MAO-B expressed in Pichia pastoris incubated for 30 mins prior to substrate addition measured after 60 mins by MAO-Glo assay
[3] = target: T1, Amine oxidase [flavin-containing] B; test: Inhibition of human recombinant microsomal MAO-B expressed in Pichia pastoris incubated for 30 mins prior to substrate addition measured after 60 mins by MAO-Glo assay
[4] = target: T1, Amine oxidase [flavin-containing] B; test: Inhibition of human recombinant soluble MAO-B assessed as thermal shift after 20 mins by SYPRO orange staining-based fluorescence assay; summary of the method: as §1
[5] = target: T2, Amine oxidase [flavin-containing] B (Rattus norvegicus, UniProt P19643); test: Reversible inhibition of MAO-B in rat whole brain homogenate assessed as recovered activity at 100 times IC50 incubated for 60 mins followed by 6 washes by Amplex Red assay; assay type: tissue-based; design: scale not given: the % may be the effect or the level left; conditions: 1 h
T2 sequence (P19643 whole entry): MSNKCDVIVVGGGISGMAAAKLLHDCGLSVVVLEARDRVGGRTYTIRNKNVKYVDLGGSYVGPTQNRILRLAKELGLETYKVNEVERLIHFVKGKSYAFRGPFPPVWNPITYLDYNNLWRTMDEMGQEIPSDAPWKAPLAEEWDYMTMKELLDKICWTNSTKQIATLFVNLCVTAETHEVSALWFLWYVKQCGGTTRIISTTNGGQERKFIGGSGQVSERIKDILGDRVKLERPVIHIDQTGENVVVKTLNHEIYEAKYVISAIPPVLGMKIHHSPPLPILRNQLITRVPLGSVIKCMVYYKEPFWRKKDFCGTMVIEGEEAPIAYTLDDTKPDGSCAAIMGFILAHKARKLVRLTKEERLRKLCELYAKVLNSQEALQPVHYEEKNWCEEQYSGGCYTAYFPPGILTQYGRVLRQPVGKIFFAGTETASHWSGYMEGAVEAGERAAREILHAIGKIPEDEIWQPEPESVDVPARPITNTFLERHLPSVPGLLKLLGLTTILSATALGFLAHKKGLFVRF

[6] = target: T2, Amine oxidase [flavin-containing] B; test: Reversible inhibition of MAO-B in rat whole brain homogenate assessed as recovered activity at 100 times IC50 incubated for 60 mins followed by 3 washes by Amplex Red assay; assay type: tissue-based; design: scale not given: the % may be the effect or the level left; conditions: 1 h
[7] = target: T1, Amine oxidase [flavin-containing] B; test: Inhibition of human recombinant soluble MAO-B assessed as change in melting temperature at 10 uM after 20 mins by SYPRO orange staining-based fluorescence assay
[8] = target: T2, Amine oxidase [flavin-containing] B; test: Inhibition of MAO-B in rat whole brain homogenate; assay type: tissue-based
Summary of the method: (§2)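 Insoluble fraction of rat brain lysate was assayed with the non-selective MAO-Glo substrate. Dose–response curves were run against a matrix of fixed concentrations of an MAO-A-selective inhibitor (0.06–200 nM) and an MAO-B-selective inhibitor (0.05–50,000 nM), so that each isoform's contribution could be separated.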

[9] = target: T3, Amine oxidase [flavin-containing] A (Rattus norvegicus, UniProt P21396); test: Inhibition of MAO-A in rat whole brain homogenate; assay type: tissue-based; summary of the method: as §2
T3 sequence (P21396 whole entry): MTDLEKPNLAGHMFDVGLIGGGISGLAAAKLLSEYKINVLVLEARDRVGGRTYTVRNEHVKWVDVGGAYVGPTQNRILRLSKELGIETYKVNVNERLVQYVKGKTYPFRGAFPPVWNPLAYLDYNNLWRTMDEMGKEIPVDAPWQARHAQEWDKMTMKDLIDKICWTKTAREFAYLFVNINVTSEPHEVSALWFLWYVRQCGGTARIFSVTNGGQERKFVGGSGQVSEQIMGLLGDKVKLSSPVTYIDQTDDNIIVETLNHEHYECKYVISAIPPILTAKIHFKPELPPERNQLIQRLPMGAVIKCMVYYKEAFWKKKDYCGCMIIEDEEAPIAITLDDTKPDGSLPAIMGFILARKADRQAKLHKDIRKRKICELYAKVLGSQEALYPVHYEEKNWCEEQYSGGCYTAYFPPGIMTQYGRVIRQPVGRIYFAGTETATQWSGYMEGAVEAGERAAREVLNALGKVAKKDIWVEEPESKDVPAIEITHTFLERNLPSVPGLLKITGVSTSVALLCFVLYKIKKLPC

## Cn1c(=O)c2c(nc(/C=C/c3cccc(Cl)c3)n2C)n(C)c1=O
[1]
  Activity: Not Active

## NCCNC(=O)c1ccc(Cl)cc1
[1]
  deltaTm: 4.5 °C
[2]
  Ki: 32.2 nM
[3]
  Ki: 997 nM
[4]
  EC50: 29000 nM

## N[C@@H]1C[C@H]1c1ccccc1.N[C@H]1C[C@@H]1c1ccccc1 (relative stereo) [TRANYLCYPROMINE]
[1]
  Activity: Not Active

## NCCNC(=O)c1ccc(Cl)cn1 [LAZABEMIDE]
[5]
  Activity: 100%
[6]
  Activity: 74%
[1]
  deltaTm: 7 °C

## C#CCN(C)Cc1ccccc1 [PARGYLINE]
[7]
  deltaTm: 12.3 °C

## CCc1ccc(CCOc2ccc(CC3SC(=O)NC3=O)cc2)nc1 (stereo unspecified) [PIOGLITAZONE]
[1]
  deltaTm: 2.5 °C

## C#CCN[C@@H]1CCc2ccccc21 [RASAGILINE]
[7]
  deltaTm: 14.6 °C

## C[C@H](NCc1ccc(OCc2cccc(F)c2)cc1)C(N)=O [SAFINAMIDE]
[5]
  Activity: 100%
[6]
  Activity: 31%

## C#CCN(C)[C@H](C)Cc1ccccc1 [SELEGILINE]
[8]
  INH: < 200 nM
[9]
  INH: 781 nM
